SKN-1 block: suppressors of acrylamide-induced Pgst-4::GFP reporter in worms, primary screen, SKN-1 inhibitor project, whole organism, uHTS, GFP/RFP fluorescence ratio, strain VP596; AID 624304, 2012; C. elegans VP596 Pgst-4::GFP/RFP ratio, 24 h; 0.49% of 360,000 active; inhibition, % at 21.8 µM;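 active means interference check ratio from 0.5 to 1.5 plus GFP to RFP signal ratio inhibition reaching or exceeding a fixed threshold, cut at about 30% in these data, passing the limit was not always enough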
GRK2 aptamer HTS: compounds blocking aptamer binding on GRK2 – biochemical, human GRK2, bead flow cytometry, HTS, primary screen. Beta-adrenergic receptor kinase 1 (Homo sapiens), P25098. 0.59% of 330,000 active. inhibition of aptamer binding, % at 10 µM. FAM-aptamer displacement from GRK2. AID 488847, 2010;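 active means inhibition of aptamer binding above 40%, roughly 3 SD of noise, on plates passing a quality check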;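 further: median bead fluorescence of bound FAM aptamer so fluorescent compounds give negative values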
Target sequence (P25098 whole entry, looked up): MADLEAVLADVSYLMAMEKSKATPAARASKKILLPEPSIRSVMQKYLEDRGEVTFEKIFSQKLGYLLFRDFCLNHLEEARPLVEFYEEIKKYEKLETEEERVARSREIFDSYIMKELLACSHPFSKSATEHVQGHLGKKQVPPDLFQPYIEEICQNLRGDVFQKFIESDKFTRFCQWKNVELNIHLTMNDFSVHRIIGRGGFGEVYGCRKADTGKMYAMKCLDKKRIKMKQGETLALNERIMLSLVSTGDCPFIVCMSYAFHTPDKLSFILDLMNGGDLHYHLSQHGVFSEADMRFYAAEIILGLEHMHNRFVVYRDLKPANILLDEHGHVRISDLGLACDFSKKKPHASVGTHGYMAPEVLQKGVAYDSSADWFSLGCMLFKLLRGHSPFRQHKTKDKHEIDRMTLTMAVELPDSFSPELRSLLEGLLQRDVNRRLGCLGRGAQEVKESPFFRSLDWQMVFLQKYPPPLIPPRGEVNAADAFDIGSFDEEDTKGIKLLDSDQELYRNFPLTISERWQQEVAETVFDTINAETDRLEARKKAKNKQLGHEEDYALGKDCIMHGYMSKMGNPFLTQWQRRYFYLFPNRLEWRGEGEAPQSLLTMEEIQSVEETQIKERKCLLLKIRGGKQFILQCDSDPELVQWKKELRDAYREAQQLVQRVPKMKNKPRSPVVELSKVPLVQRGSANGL
T cell HTS: modulators of CD8 T cell-vesicle binding, primary screen, mouse 2C CD8+ T cells, flow cytometry; response (vesicle binding), % at 7 µM; AID 2052, 2009; 0.068% of 330,000 active; 2C CD8+ T cell-vesicle binding; stronger effect = lower value;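 active means response, share of CD8 T cells binding vesicles, and their 90th percentile fluorescence all below set limits, cut at about 80% in these data, passing the limit was not always enough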;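 further: values below 100% mean blocked vesicle binding to the CD8+ T cells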
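Assay system – 2C mouse CD8+ T cells · Also added – QL9-loaded Drosophila micro-vesicles · Timing – Cell–vesicle co-incubation 1.5 h at 37 °C, staining 20 min on ice · Signal – flow cytometry of vesicle-bound cells · Measure – percent CD8+ FL2 mean versus row control · Controls – Peptide-free naked vesicles (low) and QL9 vesicles with 0.7% DMSO vehicle (high)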
Myeloid diff 2: induction of myeloid progenitor differentiation, primary screen, cell-based, flow cytometry, MLPCN library. ER-HoxA9 myeloid progenitors, lysozyme-GFP differentiation. calls only at 10 µM. 1% of 360,000 active;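 active means normalized GFP-positive differentiation at or above the plate's own cutoff, the solvent-only control mean plus 3 SD; inconclusive means no clear call, values can overlap the other calls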;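 further: cells exposed to compound for four days before flow analysis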
Rce1 inhib: yeast Rce1p protease inhibitors, primary screen, biochemical, fluorescence, cell-free homogeneous. CAAX prenyl protease 2 (Saccharomyces cerevisiae (strain ATCC 204508 / S288c)), Q03530. AID 2563, 2010. 0.27% of 290,000 active. yeast membranes, quenched prenylated peptide cleavage fluorescence. calls only;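 active means fall in fluorescence gain of 50% or more versus controls, with final raw signal at or below 3038400; inconclusive means same 50% fall but final raw signal above 3038400; inactive means fall in fluorescence gain under 50%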;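 further: plate controls were neutral control wells for no effect and wells lacking membranes for full effect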
Rin1-Abl PPI inh: inhibitors of Rin1-Abl protein binding, primary screen, biochemical, TR-FRET | inhibition, % at 7.35 µM | 0.4% of 360,000 active | AID 588664, 2011; in the data active means inhibition above about 5%, passing the limit was not always enough
Numbers without * were called inactive; i = inactive; ? = inconclusive; . = no result given; + = active, no number. Sampled rows, rich in hits. Any-hit rate of the full collection: about 2.6%.

SMILES	SKN-1 block	GRK2 aptamer HTS	T cell HTS	Myeloid diff 2	Rce1 inhib	Rin1-Abl PPI inh
O=C1C2CC=C(Cl)CC2C(=O)N1CCC[n+]1cccc2ccccc21 (centres undefined)	3	83*	195	i	i	-3
N=C1C(c2ccccc2)=C(O)CN1NC(=O)c1ccc(Cl)cc1	-2	1	i	i	.	-3
Cc1ccnc2nc(C(=O)OCC(=O)NC(=O)NCc3ccco3)nn12	-11	0	231	i	i	2
COc1ccccc1/C=C/C(=O)Nc1cccc(C(C)=O)c1	3	34	572	i	i	0
COc1cc2c(cc1OC)CN(c1nc(CN3CCOCC3)nc3sc4c(c13)CCCC4)CC2	-5	0	282	+	i	-3
CS(=O)(=O)c1sc2nc(-c3cccs3)cc(-c3ccccc3)c2c1N	4	4	144	+	i	-4
O=C1/C(=C/c2ccccc2)CCCc2ccccc21	47*	0	270	i	.	-1
CCC(C)N(C(=O)CSc1nc(C)c(C)c(C)c1C#N)C1CCS(=O)(=O)C1 (centres undefined)	-2	1	436	i	.	-1
O=C(NCCCCc1ccccc1)Nc1ccc(F)cc1F	-30	3	561	i	i	-2
O=S(=O)(Nc1ccc2c(c1)oc1ccccc12)N1CCCC1	-4	3	294	i	i	0
COc1ccc2c(c1)c(C(O)CN1CCN(Cc3ccc4c(c3)OCO4)CC1)c(C)n2C (centres undefined)	44*	0	306	i	i	-5
Cc1cc(NC(=O)Nc2ccc(Cl)c(Cl)c2)no1	7	1	603	i	i	-1
Cc1cc(C)nc(Nc2ncc(O)n2-c2ccc(C)c(C)c2)n1	21	3	241	i	i	-6
NC(=O)CC(NC(=O)Cc1cccc2ccccc12)c1ccc(N2CCC(N3CCCCC3)CC2)c([N+](=O)[O-])c1 (centres undefined)	46*	0	409	i	i	-4
O=c1[nH]c(CN2CCN(S(=O)(=O)/C=C/c3ccccc3)CC2)nc2ccccc12	0	0	216	i	i	4
Cc1nn(-c2ccccc2)c(Cl)c1/C=C/C(=O)c1ccccc1	31*	2	660	i	i	1
CCN(CC)C(=O)Oc1ccc(Cl)c2ccccc12	16	0	283	i	.	3
Clc1ccc(OCc2nc(-c3ccncc3)no2)c(Cl)c1	24	0	326	i	i	-2
COc1cccc(N=CC2=C(O)CC(C)(C)CC2=O)c1	-2	0	256	i	i	-2
COc1cc(CN2C[C@@H](CO)O[C@@H](n3cnc4c(NCCCO)ncnc43)C2)cc(OC)c1OC	4	.	.	i	.	3
COc1ccc(Cl)cc1N1C(=O)/C(=C/c2sccc2C)N=C1SCC(=O)NC1CC1	0	.	.	i	.	0
COc1ccc2c(c1)c(C)cc[n+]2Cc1ccccc1	-2	2	213	+	i	-6
CC[n+]1ccc(/C=C/c2ccc(N(C)C)cc2)c2ccccc21	91	.	.	+	.	-43
CN(CC(=O)Nc1ccc(S(=O)(=O)N2CCOCC2)cc1)Cc1ccc(F)cc1	-1	2	223	i	.	-2
Cc1ccnc(NC(=O)Nc2ccc(Br)cc2Cl)c1	3	0	538	+	.	1
SMILES	SKN-1 block	GRK2 aptamer HTS	T cell HTS	Myeloid diff 2	Rce1 inhib	Rin1-Abl PPI inh
Cc1nonc1OCCCNc1ccc([N+](=O)[O-])cc1Cl	-2	0	326	+	.	3
COc1ccc(-c2ccnc3[nH]n(-c4ccccc4)c(=O)c23)cc1	17	0	227	+	i	2
COc1ccc(-c2cc(NC(C)=O)c3ncc(-c4ccc(OC)c(OC)c4)n3c2)cc1OC	2	.	.	i	.	-1
O=C1N(Cc2cccc(Cl)c2)C[C@@H]2C[C@@H](c3ccc4nonc4c3)N3CCC[C@@]123	1	3	270	i	i	1
CCCN1C(=O)/C(=C\C=C2\N(CC)c3ccccc3C2(C)C)SC1=S	27	.	.	+	i	2
COC(=O)CCN(C(=O)c1ccc(Cl)c([N+](=O)[O-])c1)c1ccccn1	8	1	314	i	i	-2
N#Cc1sc2nc(-c3cccs3)cc(-c3ccc(F)cc3)c2c1N	-6	3	468	+	i	2
CC1=NOC(=O)/C1=C/c1ccc(-c2ccc(Cl)cc2)o1	37*	1	794	.	.	1
COC(=O)c1ccc(-c2ccc(CNCC(O)c3ccccc3)o2)cc1 (centres undefined)	-11	0	201	i	+	-2
CC1=C(C(N)=O)C(c2cccnc2)n2nc(SCc3ccccc3Cl)nc2N1 (centres undefined)	6	1	371	i	i	-3
CCN(CC)C(=O)CN1CCN(Cc2ccc3c(c2)OCO3)CC1	4	14	0	i	i	5
CCSc1nc(COC(=O)NC)c(COC(=O)NC)n1C	-8	.	.	+	.	2
O=C(COC(=O)/C=C/c1ccc(S(=O)(=O)N2CCOCC2)cc1)Nc1ccccc1F	7	1	524	i	.	-4
Cc1ccc(NC(=O)C2CCCN2c2nn3c(=O)cc(C)nc3s2)cc1 (centres undefined)	-8	0	558	i	i	0
OC(c1ccc(F)c(F)c1)c1nc(-c2cccs2)cs1 (centres undefined)	-5	.	.	i	.	-1
O=C(Nc1ccc2nc(-c3ccccc3)oc2c1)c1ccco1	75*	0	400	i	i	-3
Cc1cc(C)nc(NC(=S)Nc2cccc(Cl)c2Cl)c1	4	0	387	+	i	-2
CCN(CC)CCn1c(N)cc(=O)[nH]c1=O	-3	0	425	i	.	3
COc1ccc(N(CC(=O)NC2CCCCC2)C(=O)CCC(=O)Nc2nc(C)cs2)cc1OC	1	0	773	i	i	1
COc1ccc(-c2oc3ccccc3c(=O)c2OC(C)=O)cc1	-1	0	227	i	i	-6
Cc1ccc(C)c(NC(=O)/C(C#N)=C/c2ccc[nH]2)c1	37*	1	310	.	i	-1
